Data on nine compounds can be found in ChEMBL document CHEMBL1153756, “Synthesis and pharmacological evaluation of N-phenyl-acetamide sulfonamides designed as novel non-hepatotoxic analgesic candidates” (Eur J Med Chem, 2009).

The subject of data set [1] is Mus musculus. The experiment in a line: Hepatotoxicity in Swiss mouse assessed as changes in morphology of liver parenchyma at 100 umol/kg, po for five days after 24 hrs of last dose. Particulars: in vivo. In kind it is toxicity, organism-based. A digest of the protocol: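 Swiss mice given 100 µmol/kg p.o. daily for 5 days; controls received vehicle. After blood collection 24 h post last dose, animals were killed with CO₂; ten liver samples per animal (two each from left, right, left middle, right middle and caudate lobes) fixed in 10% neutral buffered formalin, H&E stained, examined at 100× and 400× for necrosis or degeneration.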

Data set [2] concerns Mus musculus. The experiment in a line: Analgesic activity in Swiss mouse at 100 umol/kg, po after 60 mins by hot plate test. It counts as functional. The essentials: (§1)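 Swiss mice (20–30 g) given 100 µmol/kg orally and placed on a hot plate at 55 ± 1 °C. Latency to fore- or hind-paw licking or jumping recorded 30, 60, 90 and 120 min after dosing. Baseline is the mean reaction time at 30 and 60 min before dosing. n = 6–8. ANOVA with Dunnett test vs control.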

Data set [3] concerns Mus musculus. The experiment in a line: Analgesic activity in Swiss mouse at 100 umol/kg, po after 30 mins by hot plate test. In kind it is functional. A digest of the protocol: as §1
Data set [4] concerns Mus musculus. The experiment in a line: Hypothermic activity in Swiss mouse assessed as decrease in rectal body temperature at 100 umol/kg, po after 1 hr at room temperature. It counts as organism-based. To be noted: in vivo. A digest of the protocol:
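Swiss mice with normal rectal temperature (37.0–38.0 °C) were acclimatized 1 h at 25 °C room temperature, and baseline rectal temperature was taken. Animals were then dosed orally at 100 µmol/kg, and rectal temperature was re-measured 1 h later; change from baseline reported, n = 8, mean ± S.E.M., Dunnett versus control.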

The subject of data set [5] is Mus musculus. The experiment in a line: Analgesic activity in Swiss mouse at 100 umol/kg, po after 90 mins by hot plate test. In kind it is functional. A digest of the protocol: as §1
On the technique in general: Thermal pain tests record how soon the animal reacts.

In data set [6] the test system is Mus musculus. The experiment in a line: Analgesic activity in Swiss mouse assessed as inhibition of acetic acid-induced abdominal writhings at 100 umol/kg, po administered 60 mins before acetic acid challenge relative to control. Also on record: scale not given: the % may be the effect or the level left. (In general: An intraperitoneal irritant provokes the stretching counted in writhing tests.)

Data set [7] has as its system Mus musculus. The data set can be described thus: Antihyperalgesic activity in Swiss mouse assessed as inhibition of formalin-induced nociception at 100 umol/kg, po administered 40 mins before formalin challenge measured after 15 to 30 mins. It counts as functional, organism-based. A digest of the protocol:
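Swiss mice given 100 µmol/kg p.o. (vehicle arabic gum) 40 min before 20 µL of 2% formalin in 0.9% saline s.c. into the right hind paw. Licking/biting time recorded 0–5 min (neurogenic phase) and 15–30 min (inflammatory phase). n = 6. Mean ± S.E.M. ANOVA with Dunnett test vs control.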

Data set [8] has as its system Mus musculus. The experiment in a line: Analgesic activity in Swiss mouse at 100 umol/kg, po after 120 mins by hot plate test. It counts as functional. The essentials: as §1
The subject of data set [9] is Mus musculus. The data set can be described thus: Analgesic activity in Swiss mouse at 15 umol/kg, ip after 120 mins by hot plate test. In kind it is functional. The essentials:
(§2)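 Hot-plate reference arm in Swiss mice: morphine 15 µmol/kg i.p. Animals placed on a plate at 55 ± 1 °C. Paw-licking or jumping latency read 30, 60, 90 and 120 min after treatment. Baseline is the mean of readings at 30 and 60 min before treatment. n = 8.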

Data set [10] deals with Mus musculus. The data set can be described thus: Analgesic activity in Swiss mouse at 15 umol/kg, ip after 60 mins by hot plate test. It counts as functional. A digest of the protocol: as §2
The subject of data set [11] is Mus musculus. The data set can be described thus: Analgesic activity in Swiss mouse at 15 umol/kg, ip after 90 mins by hot plate test. It counts as functional. A digest of the protocol: as §2
Data set [12] concerns Mus musculus. The data set can be described thus: Analgesic activity in Swiss mouse at 15 umol/kg, ip after 30 mins by hot plate test. In kind it is functional. The essentials:
as §2

The test system of data set [13] is Mus musculus. The data set can be described thus: Antihyperalgesic activity in Swiss mouse assessed as inhibition of formalin-induced nociception at 100 umol/kg, po administered 40 mins before formalin challenge measured after 0 to 5 mins. It counts as functional, organism-based.
Data set [14] has as its system Mus musculus. The data set can be described thus: Analgesic activity in po dosed Swiss mouse assessed as inhibition of acetic acid-induced abdominal writhings administered 60 mins before acetic acid challenge measured for 25 mins. In kind it is functional. To be noted: Abdomen. A digest of the protocol: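 Swiss mice (20–30 g). Oral dosing before i.p. 0.6% (v/v) acetic acid, 0.1 mL/10 g. Writhes (abdominal contraction, pelvic rotation, hind-limb extension) counted for 20 min starting 5 min after injection. Result expressed as % inhibition vs vehicle controls. Screening at 100 µmol/kg p.o.; dose-response at 100, 30, 10 and 3 µmol/kg with ID50 by linear regression. n = 8.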

Data set [15] deals with Mus musculus. The data set can be described thus: Hepatotoxicity in Swiss mouse assessed as increase in serum gamma-glutamyl transferase at 100 umol/kg, po for five days after 24 hrs of last dose. It counts as toxicity, organism-based. To be noted: in vivo. A digest of the protocol: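 Swiss mice received 100 µmol/kg p.o. daily for five days (n = 6; vehicle n = 5). 24 h after the last dose, blood was drawn under ethyl ether anaesthesia, and serum was separated at 3000 × g for 15 min and kept at 4 °C. gGT was assayed by a kinetic kit method, in U/L. ANOVA with Dunnett test.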

SMILES strings stand for the structures. Activity calls are given as the source filed them. The rule behind the calls is not given here.

As to `CC(=O)Nc1ccc(O)cc1` [ACETAMINOPHEN], the Activity result was “Toxic” in the data set with Mus musculus [1]; 60.6% in the data set with Mus musculus [2]; 51.8% with Mus musculus [3]; -1.1 °C in the data set on Mus musculus [4]; 54.6% in the data set on Mus musculus [5]; 34% with Mus musculus [6]. In the data set on Mus musculus [8], this compound displayed an Activity of 54.6%. In addition, in the data set on Mus musculus [7], the outcome was inactive.
For the compound `CC(=O)Nc1ccc(S(=O)(=O)N2CCCCC2)cc1`, the Activity with Mus musculus [2] was 14.3%; with Mus musculus [3], 26.5%; in the data set with Mus musculus [4], -0.8 °C; with Mus musculus [5], 18.2%; in the data set with Mus musculus [6], 29.6%; in the data set with Mus musculus [8], 30.7%. In addition, the outcome with Mus musculus [7] was Active.
As for `CCN(CC)S(=O)(=O)c1ccc(NC(C)=O)cc1`, the Activity was 0% in the data set with Mus musculus [2]; 2.4% in the data set on Mus musculus [3]; -1.8 °C in the data set on Mus musculus [4]; 0% in the data set on Mus musculus [5]; 45.8% in the data set with Mus musculus [6]; 0% with Mus musculus [8]. In the data set with Mus musculus [7], the result was Active.
As to `CN1CC[C@]23c4c5ccc(O)c4O[C@H]2[C@@H](O)C=C[C@H]3[C@H]1C5` [MORPHINE], the Activity in the data set on Mus musculus [9] amounted to 32.1%; with Mus musculus [10], 74.7%; in the data set on Mus musculus [11], 57.8%; in the data set on Mus musculus [12], 78.9%.
For the compound `CC(=O)Nc1ccc(S(=O)(=O)N2CCOCC2)cc1`, the Activity in the data set with Mus musculus [2] was 23.3%; in the data set with Mus musculus [3] it was 22%; in the data set on Mus musculus [4], -1.4 °C; with Mus musculus [5], 20.7%; in the data set on Mus musculus [6], 43.2%; in the data set on Mus musculus [8], 8%. Also, the result with Mus musculus [7] was inactive.
As for `CC(=O)Nc1ccc(S(=O)(=O)N2CCSCC2)cc1`, the Activity in the data set with Mus musculus [2] was 28.6%; in the data set with Mus musculus [3], 25%; in the data set on Mus musculus [4], -0.7 °C; with Mus musculus [5] it was 48.3%; in the data set with Mus musculus [6] it was 44%; in the data set on Mus musculus [8], 65.1%. Further, the result with Mus musculus [13] and with Mus musculus [7] was inactive.
For `CC(=O)Nc1ccc(S(=O)(=O)N2CCNCC2)cc1`, the Activity is 7.2% in the data set with Mus musculus [2]; 23.5% with Mus musculus [3]; 0.2 °C in the data set on Mus musculus [4]; 37.1% with Mus musculus [5]; 61.1% with Mus musculus [6]; 0% with Mus musculus [8]. For the same compound, the result in the data set with Mus musculus [7] was inactive.
On to `CCNS(=O)(=O)c1ccc(NC(C)=O)cc1`, for which the Activity turned out to be 6% in the data set on Mus musculus [2]; 23% with Mus musculus [3]; 0.2 °C with Mus musculus [4]; 32.8% in the data set with Mus musculus [5]; 48.6% with Mus musculus [6]; 24.2% in the data set on Mus musculus [8]. For the same compound, the result in the data set on Mus musculus [13] and with Mus musculus [7] was inactive.
With `CC(=O)Nc1ccc(S(=O)(=O)N2CCN(C)CC2)cc1`, the Activity entry with Mus musculus [1] was “Non-toxic”; in the data set on Mus musculus [14], “Dose-dependent effect”; in the data set on Mus musculus [2] it was 47.9%; with Mus musculus [3], 57.5%; in the data set with Mus musculus [4] it was -1.8 °C; in the data set on Mus musculus [15], “Non-toxic”. The figures for the Activity in the data set with Mus musculus [5], in the data set with Mus musculus [6] and in the data set on Mus musculus [8] were 19.6%, 75% and 21.3%, respectively. Also, the outcome with Mus musculus [13] and with Mus musculus [7] was inactive.
